# Assays:
# [1] = target: Calcium/calmodulin-dependent protein kinase type II subunit gamma (Homo sapiens) (UniProt Q13555); experiment: Binding affinity to wild-type human partial length CAMK2G (R9 to A303 residues) expressed in bacterial expression system assessed as residual binding level at 1 uM by Kinomescan method relative to control
# [2] = target: Testis-specific serine/threonine-protein kinase 3 (Homo sapiens) (UniProt Q96PN8); experiment: Binding affinity to wild-type human full length TSSK3 (M1 to T268 residues) expressed in mammalian expression system assessed as residual binding level at 1 uM by Kinomescan method relative to control
# Method in brief: (§1)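 KinomeScan, an active site-directed competition binding panel of 468 kinases. The test compound was at 1 μM. The readout is remaining kinase binding as a percentage of the DMSO control. Scores above 35% were treated as weak binding and not listed.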
# [3] = system: Mast/stem cell growth factor receptor Kit (Homo sapiens), P10721 [V559D,T670I]; experiment: Binding affinity to human partial length KIT V559D/T670I double mutant (Y545 to D952 residues) expressed in bacterial expression system assessed as residual binding level at 1 uM by Kinomescan method relative to control
# Method in brief: (§2)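 KinomeScan active site-directed competition binding panel (468 kinases), compound tested at 1 μM. Result expressed as remaining kinase signal versus DMSO control (percent of control).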
# [4] = target: Mitogen-activated protein kinase kinase kinase kinase 5 (Homo sapiens) (UniProt Q9Y4K4); experiment: Binding affinity to wild-type human partial length MAP4K5 (M1 to P297 residues) expressed in bacterial expression system assessed as residual binding level at 1 uM by Kinomescan method relative to control
# Chain of Mitogen-activated protein kinase kinase kinase kinase 5 (Homo sapiens) (Q9Y4K4 whole entry, looked up, the tested form may be a part): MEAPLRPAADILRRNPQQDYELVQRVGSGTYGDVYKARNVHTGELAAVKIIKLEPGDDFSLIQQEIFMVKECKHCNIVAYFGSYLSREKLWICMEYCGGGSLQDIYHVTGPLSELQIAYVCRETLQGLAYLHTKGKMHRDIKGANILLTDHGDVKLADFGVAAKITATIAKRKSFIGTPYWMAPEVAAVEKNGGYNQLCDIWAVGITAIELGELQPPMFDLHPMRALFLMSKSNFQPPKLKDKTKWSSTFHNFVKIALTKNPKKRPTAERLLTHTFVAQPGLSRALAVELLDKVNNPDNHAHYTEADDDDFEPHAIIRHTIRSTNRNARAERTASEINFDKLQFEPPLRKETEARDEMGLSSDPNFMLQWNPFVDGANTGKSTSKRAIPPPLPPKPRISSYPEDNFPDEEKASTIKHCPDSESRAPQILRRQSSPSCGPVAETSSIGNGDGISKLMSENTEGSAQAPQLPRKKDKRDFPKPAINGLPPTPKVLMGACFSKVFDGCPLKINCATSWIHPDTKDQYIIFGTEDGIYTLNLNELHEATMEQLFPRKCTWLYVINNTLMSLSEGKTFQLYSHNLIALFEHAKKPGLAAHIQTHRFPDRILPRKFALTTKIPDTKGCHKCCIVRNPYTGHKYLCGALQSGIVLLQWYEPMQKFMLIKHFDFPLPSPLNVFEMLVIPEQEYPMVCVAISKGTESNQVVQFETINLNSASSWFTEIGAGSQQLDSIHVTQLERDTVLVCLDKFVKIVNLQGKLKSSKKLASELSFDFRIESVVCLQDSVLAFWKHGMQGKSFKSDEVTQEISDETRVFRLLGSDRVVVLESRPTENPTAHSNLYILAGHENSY
# [5] = target: Serine/threonine-protein kinase 17B (Homo sapiens) (UniProt O94768); experiment: Binding affinity to wild-type human full length DRAK2 (M1 to C372 residues) expressed in bacterial expression system assessed as residual binding level at 1 uM by Kinomescan method relative to control
# Chain of Serine/threonine-protein kinase 17B (Homo sapiens) (O94768 whole entry, the tested form may be a part): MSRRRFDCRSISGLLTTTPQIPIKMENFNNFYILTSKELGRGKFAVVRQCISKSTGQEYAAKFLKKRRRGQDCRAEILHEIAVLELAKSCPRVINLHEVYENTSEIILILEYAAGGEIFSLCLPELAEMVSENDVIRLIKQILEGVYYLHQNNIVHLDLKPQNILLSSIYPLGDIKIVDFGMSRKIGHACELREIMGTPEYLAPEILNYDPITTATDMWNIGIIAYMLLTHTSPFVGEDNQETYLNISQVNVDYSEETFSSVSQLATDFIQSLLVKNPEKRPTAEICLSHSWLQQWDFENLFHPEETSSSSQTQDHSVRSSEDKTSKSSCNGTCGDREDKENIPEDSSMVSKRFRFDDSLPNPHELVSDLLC
# Method in brief: (§3)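 Active-site-directed KinomeScan competition binding panel covering 468 kinases, compound tested at 1 μM. Each readout is the kinase signal remaining with compound, expressed as a percentage of the DMSO control. […]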
# [6] = target: MAP/microtubule affinity-regulating kinase 3 (Homo sapiens) (UniProt P27448); experiment: Binding affinity to wild-type human full length MARK3 (M1 to L729 residues) expressed in bacterial expression system assessed as residual binding level at 1 uM by Kinomescan method relative to control; method in brief: as §1
# [7] = target: Serine/threonine-protein kinase N1 (Homo sapiens) (UniProt Q16512); experiment: Binding affinity to wild-type human partial length PKN1 (E598 to C948 residues) expressed in bacterial expression system assessed as residual binding level at 1 uM by Kinomescan method relative to control
# Method in brief: (§4)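 Active-site-directed competition binding panel of 468 kinases (KinomeScan), compound at 1 μM. The read-out is kinase remaining bound, given as a percentage of the DMSO control. […]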
# NCI-H1975 = experiment: Antiproliferative activity against human NCI-H1975 cells assessed as reduction in cell viability incubated for 72 hrs by cell-titer glo assay; settings: NCI-H1975, 72 h
# [8] = target: Tyrosine-protein kinase FRK (Homo sapiens) (UniProt P42685); experiment: Binding affinity to wild-type human partial length FRK (A215 to F503 residues) expressed in bacterial expression system assessed as residual binding level at 1 uM by Kinomescan method relative to control; method in brief: as §4
# [9] = target: Mitogen-activated protein kinase 1 (Homo sapiens) (UniProt P28482); experiment: Binding affinity to wild-type human full length ERK2 (M1 to S360 residues) expressed in bacterial expression system assessed as residual binding level at 1 uM by Kinomescan method relative to control; method in brief: as §3
# Chain of Mitogen-activated protein kinase 1 (Homo sapiens) (P28482 whole entry, the tested form may be a part): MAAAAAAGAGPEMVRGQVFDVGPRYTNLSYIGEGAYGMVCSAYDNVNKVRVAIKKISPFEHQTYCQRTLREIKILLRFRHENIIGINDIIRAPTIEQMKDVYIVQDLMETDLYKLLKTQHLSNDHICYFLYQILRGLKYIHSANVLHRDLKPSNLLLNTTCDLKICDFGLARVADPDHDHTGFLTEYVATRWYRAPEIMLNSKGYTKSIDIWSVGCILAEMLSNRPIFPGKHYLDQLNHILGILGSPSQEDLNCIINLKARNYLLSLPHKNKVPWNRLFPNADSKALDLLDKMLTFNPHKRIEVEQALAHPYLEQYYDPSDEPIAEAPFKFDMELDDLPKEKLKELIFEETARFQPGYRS
# [10] = target: Serine/threonine-protein kinase 4 (Homo sapiens) (UniProt Q13043); experiment: Binding affinity to wild-type human full length MST1 (M1 to F487 residues) expressed in bacterial expression system assessed as residual binding level at 1 uM by Kinomescan method relative to control; method in brief: as §1
# Chain of Serine/threonine-protein kinase 4 (Homo sapiens) (Q13043 whole entry, the tested form may be a part): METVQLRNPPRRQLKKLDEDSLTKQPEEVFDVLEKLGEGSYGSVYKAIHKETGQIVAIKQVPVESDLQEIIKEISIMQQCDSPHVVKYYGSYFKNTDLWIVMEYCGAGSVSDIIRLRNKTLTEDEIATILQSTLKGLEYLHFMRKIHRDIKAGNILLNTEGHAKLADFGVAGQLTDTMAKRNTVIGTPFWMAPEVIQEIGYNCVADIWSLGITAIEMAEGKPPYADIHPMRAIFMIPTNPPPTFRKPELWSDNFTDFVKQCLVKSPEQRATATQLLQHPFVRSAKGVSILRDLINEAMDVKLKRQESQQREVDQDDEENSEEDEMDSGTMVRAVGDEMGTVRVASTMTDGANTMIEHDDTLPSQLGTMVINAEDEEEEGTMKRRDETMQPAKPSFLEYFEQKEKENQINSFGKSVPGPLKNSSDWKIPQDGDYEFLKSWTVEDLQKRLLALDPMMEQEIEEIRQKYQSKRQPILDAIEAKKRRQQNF
# [11] = target: Serine/threonine-protein kinase PknB (Mycobacterium tuberculosis) (UniProt P9WI81); experiment: Binding affinity to wild-type Mycobacterium tuberculosis partial length PKNB (M1 to G279 residues) expressed in mammalian expression system assessed as residual binding level at 1 uM by Kinomescan method relative to control; method in brief: as §3
# [12] = target: cGMP-dependent protein kinase 2 (Homo sapiens) (UniProt Q13237); experiment: Binding affinity to wild-type human partial length PRKG2 (S422 to F762 residues) expressed in mammalian expression system assessed as residual binding level at 1 uM by Kinomescan method relative to control
# [13] = target: Calcium-dependent protein kinase 1 (Plasmodium falciparum) (UniProt P62344); experiment: Binding affinity to wild-type Plasmodium falciparum full length CDPK1 (M1 to S524 residues) expressed in mammalian expression system assessed as residual binding level at 1 uM by Kinomescan method relative to control; method in brief: as §1
# Chain of Calcium-dependent protein kinase 1 (Plasmodium falciparum) (P62344 2-524 limits assumed): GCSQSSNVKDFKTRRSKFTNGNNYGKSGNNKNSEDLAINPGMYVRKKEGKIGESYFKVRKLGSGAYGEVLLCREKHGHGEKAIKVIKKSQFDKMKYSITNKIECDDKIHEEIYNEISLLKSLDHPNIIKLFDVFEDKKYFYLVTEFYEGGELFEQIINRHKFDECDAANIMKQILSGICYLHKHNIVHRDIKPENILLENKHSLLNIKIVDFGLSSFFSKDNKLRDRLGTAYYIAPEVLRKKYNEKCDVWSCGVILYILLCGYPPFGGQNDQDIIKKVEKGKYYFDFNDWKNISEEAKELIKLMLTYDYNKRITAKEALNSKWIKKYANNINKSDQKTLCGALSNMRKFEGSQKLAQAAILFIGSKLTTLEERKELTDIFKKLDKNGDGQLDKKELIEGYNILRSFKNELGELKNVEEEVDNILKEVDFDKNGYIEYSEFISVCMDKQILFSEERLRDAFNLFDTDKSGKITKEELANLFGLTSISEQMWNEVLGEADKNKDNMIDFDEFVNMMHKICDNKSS
# [14] = target: Dual specificity mitogen-activated protein kinase kinase 4 (Homo sapiens) (UniProt P45985); experiment: Binding affinity to wild-type human partial length MEK4 (S84 to D399 residues) expressed in mammalian expression system assessed as residual binding level at 1 uM by Kinomescan method relative to control
# [15] = target: Mitogen-activated protein kinase 9 (Homo sapiens) (UniProt P45984); experiment: Binding affinity to wild-type human full length JNK2 (M1 to Q382 residues) expressed in mammalian expression system assessed as residual binding level at 1 uM by Kinomescan method relative to control; method in brief: as §1
# [16] = target: Ephrin type-B receptor 2 (Homo sapiens) (UniProt P29323); experiment: Binding affinity to wild-type human partial length EPHB2 (I597 to L902 residues) expressed in bacterial expression system assessed as residual binding level at 1 uM by Kinomescan method relative to control; method in brief: as §4
# Chain of Ephrin type-B receptor 2 (Homo sapiens) (P29323 whole entry, the tested form may be a part): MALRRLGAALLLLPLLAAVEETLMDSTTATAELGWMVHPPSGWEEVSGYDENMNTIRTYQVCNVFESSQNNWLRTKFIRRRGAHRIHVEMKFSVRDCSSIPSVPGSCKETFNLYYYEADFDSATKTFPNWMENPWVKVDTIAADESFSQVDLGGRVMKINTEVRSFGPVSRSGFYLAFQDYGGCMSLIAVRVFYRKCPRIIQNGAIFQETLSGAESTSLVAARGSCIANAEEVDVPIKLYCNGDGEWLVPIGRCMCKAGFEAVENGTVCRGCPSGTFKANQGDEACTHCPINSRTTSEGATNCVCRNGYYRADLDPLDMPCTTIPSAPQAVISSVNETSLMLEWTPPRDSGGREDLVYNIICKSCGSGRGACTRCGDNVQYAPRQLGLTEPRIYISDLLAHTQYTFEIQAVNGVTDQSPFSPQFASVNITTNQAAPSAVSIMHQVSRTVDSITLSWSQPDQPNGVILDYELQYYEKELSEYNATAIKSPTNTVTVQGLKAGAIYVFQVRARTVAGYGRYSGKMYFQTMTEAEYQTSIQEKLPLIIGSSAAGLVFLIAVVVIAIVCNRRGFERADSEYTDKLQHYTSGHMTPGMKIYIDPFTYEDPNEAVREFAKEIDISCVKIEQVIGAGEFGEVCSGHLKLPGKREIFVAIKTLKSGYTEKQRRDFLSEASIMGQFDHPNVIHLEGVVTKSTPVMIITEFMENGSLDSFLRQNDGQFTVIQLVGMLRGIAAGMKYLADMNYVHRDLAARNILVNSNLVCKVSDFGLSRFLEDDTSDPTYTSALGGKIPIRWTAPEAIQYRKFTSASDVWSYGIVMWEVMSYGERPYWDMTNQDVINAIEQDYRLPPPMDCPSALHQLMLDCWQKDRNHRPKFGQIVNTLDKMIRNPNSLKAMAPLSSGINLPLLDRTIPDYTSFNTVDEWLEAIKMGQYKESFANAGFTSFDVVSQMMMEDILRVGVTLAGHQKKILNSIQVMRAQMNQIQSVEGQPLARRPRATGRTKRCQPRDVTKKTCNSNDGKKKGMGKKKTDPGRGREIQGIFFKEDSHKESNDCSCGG
# [17] = target: Vascular endothelial growth factor receptor 2 (Homo sapiens) (UniProt P35968); experiment: Binding affinity to wild-type human partial length VEGFR2 (R787 to P1253 residues) expressed in mammalian expression system assessed as residual binding level at 1 uM by Kinomescan method relative to control
# Chain of Vascular endothelial growth factor receptor 2 (Homo sapiens) (P35968 whole entry, the tested form may be a part): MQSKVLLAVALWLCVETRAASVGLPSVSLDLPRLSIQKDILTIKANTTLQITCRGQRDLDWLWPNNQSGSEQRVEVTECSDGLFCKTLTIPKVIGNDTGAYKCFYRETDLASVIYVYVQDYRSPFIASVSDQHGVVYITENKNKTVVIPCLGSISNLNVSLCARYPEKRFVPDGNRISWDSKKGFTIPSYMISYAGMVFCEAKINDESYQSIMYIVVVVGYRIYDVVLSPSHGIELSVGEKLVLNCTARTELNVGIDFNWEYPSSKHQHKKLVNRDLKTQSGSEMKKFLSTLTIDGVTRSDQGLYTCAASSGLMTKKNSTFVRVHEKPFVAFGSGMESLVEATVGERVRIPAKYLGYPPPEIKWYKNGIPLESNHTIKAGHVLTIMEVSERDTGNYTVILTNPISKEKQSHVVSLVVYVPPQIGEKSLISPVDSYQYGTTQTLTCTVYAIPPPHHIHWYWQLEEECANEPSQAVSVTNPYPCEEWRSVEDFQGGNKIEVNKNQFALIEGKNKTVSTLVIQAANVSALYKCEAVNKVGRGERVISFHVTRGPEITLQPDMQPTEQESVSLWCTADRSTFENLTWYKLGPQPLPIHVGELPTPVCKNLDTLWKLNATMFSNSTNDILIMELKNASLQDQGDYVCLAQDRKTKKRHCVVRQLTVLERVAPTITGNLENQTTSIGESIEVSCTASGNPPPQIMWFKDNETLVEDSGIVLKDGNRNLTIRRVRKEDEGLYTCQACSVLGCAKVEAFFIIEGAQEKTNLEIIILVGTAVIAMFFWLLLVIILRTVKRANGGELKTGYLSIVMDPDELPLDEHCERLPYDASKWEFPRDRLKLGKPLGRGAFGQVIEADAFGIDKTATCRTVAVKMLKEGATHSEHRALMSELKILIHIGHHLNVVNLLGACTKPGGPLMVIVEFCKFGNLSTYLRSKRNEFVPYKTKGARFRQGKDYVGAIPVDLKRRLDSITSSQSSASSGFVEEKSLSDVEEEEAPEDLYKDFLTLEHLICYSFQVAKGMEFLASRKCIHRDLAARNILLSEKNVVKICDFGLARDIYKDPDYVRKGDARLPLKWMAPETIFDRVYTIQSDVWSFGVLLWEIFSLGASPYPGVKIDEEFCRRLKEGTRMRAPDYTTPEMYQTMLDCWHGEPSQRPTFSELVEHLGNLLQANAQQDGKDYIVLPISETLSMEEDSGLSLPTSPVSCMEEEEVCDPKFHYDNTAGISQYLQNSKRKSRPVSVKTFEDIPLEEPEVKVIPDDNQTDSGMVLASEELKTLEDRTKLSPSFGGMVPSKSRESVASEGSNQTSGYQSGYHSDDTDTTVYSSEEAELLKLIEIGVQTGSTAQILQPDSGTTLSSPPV
# Method in brief: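 Active site-directed competition binding panel (KinomeScan, 468 kinases). Test compound at 1 μM. Read-out is kinase binding remaining versus DMSO control, expressed as percent of control. Scores above 35% are treated as weak binding.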
# [18] = target: Protein kinase C iota type (Homo sapiens) (UniProt P41743); experiment: Binding affinity to wild-type human partial length PRKCI (H215 to V587 residues) expressed in mammalian expression system assessed as residual binding level at 1 uM by Kinomescan method relative to control; method in brief: as §4
# [19] = system: Mast/stem cell growth factor receptor Kit (Homo sapiens), P10721 [D816H]; experiment: Binding affinity to human partial length KIT D816H mutant (I571 to D952 residues) expressed in mammalian expression system assessed as residual binding level at 1 uM by Kinomescan method relative to control; method in brief: as §2
# [20] = target: Activin receptor type-1 (Homo sapiens) (UniProt Q04771); experiment: Binding affinity to wild-type human ACVR1 (C188 to C509 residues) expressed in bacterial expression system assessed as residual binding level at 1 uM by Kinomescan method relative to control; method in brief: as §3
smiles,measurement,setting,value
C=CC(=O)Nc1ccccc1Nc1nc(Nc2ccc(N3CCN(C)CC3)cc2)ncc1C(=O)Nc1c(C)cccc1Cl,Activity,[1],100%
same,Activity,[2],90%
same,Activity,[3],100%
same,Activity,[4],100%
same,Activity,[5],100%
same,Activity,[6],90%
same,Activity,[7],83%
same,IC50,NCI-H1975,300 nM
same,Activity,[8],5.1%
same,Activity,[9],100%
same,Activity,[10],93%
same,Activity,[11],100%
same,Activity,[12],100%
same,Activity,[13],72%
same,Activity,[14],91%
same,Activity,[15],94%
same,Activity,[16],59%
same,Activity,[17],94%
same,Activity,[18],94%
same,Activity,[19],41%
same,Activity,[20],100%

# From ChEMBL document CHEMBL4354843, “Structure-Based Design of a Potent and Selective Covalent Inhibitor for SRC Kinase That Targets a P-Loop Cysteine” (J Med Chem, 2020)
